Each structure is given as a SMILES string. Calls of active or inactive are those of the source. No cut-off for these calls is given here. Some results are limits rather than exact numbers.

The term IC50 denotes the midpoint of a concentration-inhibition curve. A higher IC50 goes with a need for much substance.

The first assay deals with MCF7. The assay can be described thus: Repression of cyclinD1 level in MCF7 cells at 10 uM. Type of assay: functional, cell-based. Particulars: Homo sapiens.
With `C=CCOc1c(C)c(C)c2c(c1C)CC[C@](C)(COc1ccc(/C=C3\SC(=O)NC3=O)cc1OC)O2`, the outcome was Active.

The next assay relates to MCF7. The experiment in a line: Repression of cyclinD1 level in MCF7 cells at 2.5 uM relative to control. It is filed as functional, Homo sapiens.
Settings: not given
The gist of the method:
(§1)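 MCF-7 cells exposed for 72 h in 5% FBS-supplemented medium over 2.5-7.5 µM. Lysates were run on 10% SDS-PAGE and immunoblotted for cyclin D1 with ECL detection. Band intensity was quantified by densitometry, normalized to β-actin and expressed relative to DMSO control (100%).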
In turn, `CC(C)=CCOc1c(C)c(C)c2c(c1C)CCC(C)(COc1ccc(/C=C3\SC(=O)NC3=O)cc1)O2` (stereo not given) returned an Activity of 76%.

In turn, `C=CCOc1c(C)c(C)c2c(c1C)CCC(C)(COc1ccc(/C=C3\SC(=O)NC3=O)cc1Br)O2` (stereo not given) gave an Activity of 102%.

Turning to `CC(C)=CCOc1c(C)c(C)c2c(c1C)CCC(C)(COc1ccc(/C=C3\SC(=O)NC3=O)cc1Br)O2` (stereo not given), the Activity was determined as 96%.

Consider `Cc1c(C)c2c(c(C)c1OC/C=C/c1ccccc1)CCC(C)(COc1ccc(/C=C3\SC(=O)NC3=O)cc1)O2` (stereo not given), for which the Activity was found to be 92%.

`Cc1c(C)c2c(c(C)c1OC(=O)CCC(=O)O)CCC(C)(COc1ccc(/C=C3\SC(=O)NC3=O)cc1)O2` (stereo not given) yielded an Activity of 115%.

On to `C=CCOc1c(C)c(C)c2c(c1C)CCC(C)(COc1ccc(/C=C3\SC(=O)NC3=O)cc1OC)O2` (stereo not given), for which the Activity was found to be 34%.

Molecule `CCOc1cc(/C=C2\SC(=O)NC2=O)ccc1OCC1(C)CCc2c(C)c(OCC=C(C)C)c(C)c(C)c2O1` (stereo not given) registered an Activity of 107%.

`C=CCOc1c(C)c(C)c2c(c1C)CCC(C)(COc1ccc(/C=C3\SC(=O)NC3=O)cc1OCC)O2` (stereo not given): the Activity came to 107%.

Take `Cc1c(C)c2c(c(C)c1OCc1ccccc1)CCC(C)(COc1ccc(/C=C3\SC(=O)NC3=O)cc1)O2` (stereo not given): the Activity amounted to 85%.

Consider `C=CCOc1c(C)c(C)c2c(c1C)CCC(C)(COc1ccc(/C=C3\SC(=O)NC3=O)cc1C)O2` (stereo not given), for which the Activity is on record as 84%.

On to `CC(C)=CCOc1c(C)c(C)c2c(c1C)CCC(C)(COc1ccc(/C=C3\SC(=O)NC3=O)cc1F)O2` (stereo not given), for which the Activity was 95%.

`CC(C)=CCOc1c(C)c(C)c2c(c1C)CCC(C)(COc1ccc(/C=C3\SC(=O)NC3=O)cc1C)O2` (stereo not given) came in with an Activity of 89%.

In turn, `CC(C)=CCOc1c(C)c(C)c2c(c1C)CCC(C)(COc1ccc(/C=C3\SC(=O)NC3=O)cc1-c1ccc(F)cc1)O2` (stereo not given) had an Activity of 87%.

`COc1cc(/C=C2\SC(=O)NC2=O)ccc1OCC1(C)CCc2c(C)c(OCC=C(C)C)c(C)c(C)c2O1` (stereo not given) had an Activity of 95%.

Molecule `C=CCOc1c(C)c(C)c2c(c1C)CCC(C)(COc1cccc(/C=C3\SC(=O)NC3=O)c1)O2` (stereo not given) yielded an Activity of 84%.

Take `C=CCOc1c(C)c(C)c2c(c1C)CCC(C)(COc1ccc(/C=C3\SC(=O)NC3=O)cc1)O2` (stereo not given): the Activity came out at 45%.

The test system of the next assay is MCF7. The assay can be described thus: Antiproliferative activity against MCF7 cells by MTT assay. Type of assay: functional, cell-based. Particulars: Homo sapiens. The gist of the method: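 MCF-7 cells seeded in DMEM/Ham's F-12 with 10% FBS for 24 h, then exposed to test agents in DMSO (final 0.1%) in 5% FBS medium. Vehicle controls got matching DMSO. Medium replaced with 0.5 mM MTT in 10% FBS RPMI 1640 for 2 h at 37 °C, and reduced dye solubilized in DMSO. Six replicates.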
A general note: Tetrazolium assays rely on reduction of a dye to a coloured formazan, in cell work by metabolically active cells.
Molecule `Cc1c(C)c2c(c(C)c1O)CCC(C)(COc1ccc(/C=C3\SC(=O)NC3=O)cc1)O2` (stereo not given) returned an IC50 of 55 µM.

As to `C=CCOc1c(C)c(C)c2c(c1C)CC[C@@](C)(COc1ccc(/C=C3\SC(=O)NC3=O)cc1OC)O2`, the IC50 was found to be 5 µM.

The next assay deals with MCF7. The experiment in a line: Repression of cyclinD1 level in MCF7 cells at 7.5 uM relative to control. Type of assay: functional, Homo sapiens.
Settings: not given
The gist of the method:
as §1
In turn, `CC(C)=CCOc1c(C)c(C)c2c(c1C)CCC(C)(COc1ccc(/C=C3\SC(=O)NC3=O)cc1)O2` (stereo not given) showed an Activity of 5%.

In turn, `C=CCOc1c(C)c(C)c2c(c1C)CCC(C)(COc1ccc(/C=C3\SC(=O)NC3=O)cc1Br)O2` (stereo not given) yielded an Activity of 105%.

As to `CC(C)=CCOc1c(C)c(C)c2c(c1C)CCC(C)(COc1ccc(/C=C3\SC(=O)NC3=O)cc1Br)O2` (stereo not given), the Activity was found to be 53%.

For `Cc1c(C)c2c(c(C)c1OC/C=C/c1ccccc1)CCC(C)(COc1ccc(/C=C3\SC(=O)NC3=O)cc1)O2` (stereo not given), the Activity stood at 43%.

As to `Cc1c(C)c2c(c(C)c1OC(=O)CCC(=O)O)CCC(C)(COc1ccc(/C=C3\SC(=O)NC3=O)cc1)O2` (stereo not given), the Activity stood at 76%.

The molecule `C=CCOc1c(C)c(C)c2c(c1C)CCC(C)(COc1ccc(/C=C3\SC(=O)NC3=O)cc1OC)O2` (stereo not given) displayed an Activity of 1%.

`CCOc1cc(/C=C2\SC(=O)NC2=O)ccc1OCC1(C)CCc2c(C)c(OCC=C(C)C)c(C)c(C)c2O1` (stereo not given) came in with an Activity of 54%.

The molecule `C=CCOc1c(C)c(C)c2c(c1C)CCC(C)(COc1ccc(/C=C3\SC(=O)NC3=O)cc1OCC)O2` (stereo not given) gave an Activity of 75%.

`Cc1c(C)c2c(c(C)c1OCc1ccccc1)CCC(C)(COc1ccc(/C=C3\SC(=O)NC3=O)cc1)O2` (stereo not given) showed an Activity of 12%.

`C=CCOc1c(C)c(C)c2c(c1C)CCC(C)(COc1ccc(/C=C3\SC(=O)NC3=O)cc1C)O2` (stereo not given) displayed an Activity of 8%.

As for `CC(C)=CCOc1c(C)c(C)c2c(c1C)CCC(C)(COc1ccc(/C=C3\SC(=O)NC3=O)cc1F)O2` (stereo not given), the Activity is reported as 64%.

`CC(C)=CCOc1c(C)c(C)c2c(c1C)CCC(C)(COc1ccc(/C=C3\SC(=O)NC3=O)cc1C)O2` (stereo not given) came in with an Activity of 27%.

On to `CC(C)=CCOc1c(C)c(C)c2c(c1C)CCC(C)(COc1ccc(/C=C3\SC(=O)NC3=O)cc1-c1ccc(F)cc1)O2` (stereo not given), for which the Activity worked out at 85%.

`COc1cc(/C=C2\SC(=O)NC2=O)ccc1OCC1(C)CCc2c(C)c(OCC=C(C)C)c(C)c(C)c2O1` (stereo not given) came in with an Activity of 54%.

In turn, `C=CCOc1c(C)c(C)c2c(c1C)CCC(C)(COc1cccc(/C=C3\SC(=O)NC3=O)c1)O2` (stereo not given) showed an Activity of 75%.

As to `C=CCOc1c(C)c(C)c2c(c1C)CCC(C)(COc1ccc(/C=C3\SC(=O)NC3=O)cc1)O2` (stereo not given), the Activity stood at 2%.

A further assay deals with MCF7. The experiment in a line: Repression of cyclinD1 level in MCF7 cells at 5 uM relative to control. It is filed as functional, Homo sapiens.
Settings: not given
The gist of the method: as §1
Molecule `CC(C)=CCOc1c(C)c(C)c2c(c1C)CCC(C)(COc1ccc(/C=C3\SC(=O)NC3=O)cc1)O2` (stereo not given) had an Activity of 21%.

For the molecule `C=CCOc1c(C)c(C)c2c(c1C)CCC(C)(COc1ccc(/C=C3\SC(=O)NC3=O)cc1Br)O2` (stereo not given), the Activity is 98%.

As for `CC(C)=CCOc1c(C)c(C)c2c(c1C)CCC(C)(COc1ccc(/C=C3\SC(=O)NC3=O)cc1Br)O2` (stereo not given), the Activity came out at 84%.

`Cc1c(C)c2c(c(C)c1OC/C=C/c1ccccc1)CCC(C)(COc1ccc(/C=C3\SC(=O)NC3=O)cc1)O2` (stereo not given) showed an Activity of 65%.

In the case of `Cc1c(C)c2c(c(C)c1OC(=O)CCC(=O)O)CCC(C)(COc1ccc(/C=C3\SC(=O)NC3=O)cc1)O2` (stereo not given), the Activity was found to be 98%.

As to `C=CCOc1c(C)c(C)c2c(c1C)CCC(C)(COc1ccc(/C=C3\SC(=O)NC3=O)cc1OC)O2` (stereo not given), the Activity came out at 5%.

In the case of `CCOc1cc(/C=C2\SC(=O)NC2=O)ccc1OCC1(C)CCc2c(C)c(OCC=C(C)C)c(C)c(C)c2O1` (stereo not given), the Activity is listed as 84%.

`C=CCOc1c(C)c(C)c2c(c1C)CCC(C)(COc1ccc(/C=C3\SC(=O)NC3=O)cc1OCC)O2` (stereo not given) returned an Activity of 87%.

`Cc1c(C)c2c(c(C)c1OCc1ccccc1)CCC(C)(COc1ccc(/C=C3\SC(=O)NC3=O)cc1)O2` (stereo not given) displayed an Activity of 42%.

As to `C=CCOc1c(C)c(C)c2c(c1C)CCC(C)(COc1ccc(/C=C3\SC(=O)NC3=O)cc1C)O2` (stereo not given), the Activity is 24%.

In turn, `CC(C)=CCOc1c(C)c(C)c2c(c1C)CCC(C)(COc1ccc(/C=C3\SC(=O)NC3=O)cc1F)O2` (stereo not given) came in with an Activity of 87%.

`CC(C)=CCOc1c(C)c(C)c2c(c1C)CCC(C)(COc1ccc(/C=C3\SC(=O)NC3=O)cc1C)O2` (stereo not given) gave an Activity of 56%.

On to `CC(C)=CCOc1c(C)c(C)c2c(c1C)CCC(C)(COc1ccc(/C=C3\SC(=O)NC3=O)cc1-c1ccc(F)cc1)O2` (stereo not given), for which the Activity was found to be 92%.

`COc1cc(/C=C2\SC(=O)NC2=O)ccc1OCC1(C)CCc2c(C)c(OCC=C(C)C)c(C)c(C)c2O1` (stereo not given) yielded an Activity of 78%.

`C=CCOc1c(C)c(C)c2c(c1C)CCC(C)(COc1cccc(/C=C3\SC(=O)NC3=O)c1)O2` (stereo not given) returned an Activity of 92%.

Take `C=CCOc1c(C)c(C)c2c(c1C)CCC(C)(COc1ccc(/C=C3\SC(=O)NC3=O)cc1)O2` (stereo not given): the Activity was determined as 42%.

A further assay relates to MCF7. The experiment in a line: Repression of cyclinD1 level in MCF7 cells after 72 hrs. It is filed as functional, cell-based. Particulars: Homo sapiens, MCF7, 72 h. The gist of the method:
as §1
For the molecule `CCCCOc1c(C)c(C)c2c(c1C)CCC(C)(COc1ccc(/C=C3\SC(=O)NC3=O)cc1C(F)(F)F)O2` (stereo not given), the IC50 stood at 6 µM.

`C=CCOc1c(C)c(C)c2c(c1C)CCC(C)(COc1ccc(/C=C3\SC(=O)NC3=O)cc1OC)O2` (stereo not given) gave an IC50 of 2.5 µM.

In turn, `CCCCOc1c(C)c(C)c2c(c1C)CCC(C)(COc1ccc(CC3SC(=O)NC3=O)cc1C(F)(F)F)O2` (stereo not given) came in with an IC50 of 9 µM.

In turn, `C=CCOc1c(C)c(C)c2c(c1C)CCC(C)(COc1ccc(/C=C3\SC(=O)NC3=O)cc1)O2` (stereo not given) registered an IC50 above 5 µM.

The values above are taken from ChEMBL document CHEMBL1137411, “Development of small-molecule cyclin D1-ablative agents” (J Med Chem, 2006).
